Compound activity deposited in PubChem BioAssay by several laboratories.
In the library only some 2.2% were active in any assay of this set; here they are far more common.
14-3-3 Bad inh – inhibitors of 14-3-3 zeta/Bad binding, primary screen, biochemical, TR-FRET, bovine 14-3-3 zeta | 14-3-3 protein zeta/delta (Bos taurus), P63103 | TR-FRET 14-3-3zeta/Dy647-pBad peptide displacement, 1 h | inhibition, % at 21.7 µM | actives 0.71% (n = 220,000) | AID 781, 2007;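 active means inhibition above about 70%, limit read from the data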
PERK inh – block of dimerizer-induced PERK translation repression, primary screen, PERK inhibitor project, CHO PERK-DD cells, SEAP luminescence, HTS; actives 0.17% (n = 220,000); AID 1416, 2008; Eukaryotic translation initiation factor 2-alpha kinase 3 (Homo sapiens), Q9NZJ5; inhibition, % at 5.6 µM; CHO PERK-DD fusion, SEAP luminescence translation reporter;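 active means inhibition above the mean inhibition of all tested compounds plus 3 SD, set separately per screening campaign, cut at about 2.9% in these data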;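 further: PERK kinase domain activated by AP20187 dimerizer at 100 nM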
eIF4E 4G PPI – eIF4E–eIF4G protein interaction inhibitors, primary screen, biochemical, uHTS, TR-FRET, eIF4GI fragment; TR-FRET eIF4E-eIF4GI(517-606) binding, 2 h; inhibition, % at 21.7 µM; AID 782, 2007; actives 0.37% (n = 220,000);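 active means inhibition above about 30%, limit read from the data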
Calb biofilm kill – clotrimazole potentiators killing C. albicans biofilm, primary screen, 4-compound mixtures | C. albicans biofilm persisters + clotrimazole, fluorescence viability; primary screen in compound mixtures of four per well | inhibition, % at 7.6 µM | actives 0.02% (n = 120,000) | AID 1242, 2008;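 active means inhibition above 30.3% in the primary screen of four-compound pools, then above 30% when the compound was retested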;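 further: compounds exposed to preformed 24 h biofilms for 48 h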
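System: C. albicans CAF4-2 wild-type biofilms; Medium: RPMI/MOPS medium, pH 7.0; Reagent: Clotrimazole, 50 µg/mL; Times: biofilm formation 24 h, compound exposure 48 h, 37 °C; Detection: 2-h Alamar Blue fluorescence, 535/590 nm excitation/emission; Evaluation: percent inhibition of biofilm viability.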
Hck Nef HTS – inhibitors of Nef-activated human Hck kinase, primary screen, biochemical, Z-Lyte FRET, 384-well, Hck-YEEI; AID 463187, 2010; Tyrosine-protein kinase HCK (Homo sapiens), P08631; actives 0.68% (n = 220,000); Recombinant Hck-YEEI plus Nef, Z-Lyte FRET kinase assay; inhibition, % at 20 µM;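 active means Hck-Nef kinase inhibition above about 50%, limit read from the data; inactive means inhibition below that limit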
Target sequence (P08631 whole entry, looked up): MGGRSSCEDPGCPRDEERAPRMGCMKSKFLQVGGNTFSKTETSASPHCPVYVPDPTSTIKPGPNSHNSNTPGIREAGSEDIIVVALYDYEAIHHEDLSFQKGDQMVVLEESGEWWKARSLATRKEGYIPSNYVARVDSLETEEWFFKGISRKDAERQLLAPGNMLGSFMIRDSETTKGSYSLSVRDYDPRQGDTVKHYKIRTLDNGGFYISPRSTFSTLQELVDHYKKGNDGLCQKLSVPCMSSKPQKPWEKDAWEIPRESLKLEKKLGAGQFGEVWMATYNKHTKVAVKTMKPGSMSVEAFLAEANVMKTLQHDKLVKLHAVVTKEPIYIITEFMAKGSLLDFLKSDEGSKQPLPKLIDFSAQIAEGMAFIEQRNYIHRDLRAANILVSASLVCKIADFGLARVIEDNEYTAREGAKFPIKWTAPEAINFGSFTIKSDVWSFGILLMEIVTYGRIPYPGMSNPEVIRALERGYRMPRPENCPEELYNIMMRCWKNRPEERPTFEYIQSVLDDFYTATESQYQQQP
p97 inhibitor – inhibitors of human p97 ATPase, primary screen, biochemical | Transitional endoplasmic reticulum ATPase (Homo sapiens), P55072 | recombinant p97 ATPase, Kinase-Glo ATP luminescence, 3 h | inhibition, % at 8 µM | actives 0.42% (n = 220,000) | AID 1481, 2009; in the data active means inhibition above about 15%
Numbers stand for hits; – = inactive; · = no result given; [ ] = another dose, or the depositor's remark.

SMILES	14-3-3 Bad inh	PERK inh	eIF4E 4G PPI	Calb biofilm kill	Hck Nef HTS	p97 inhibitor
CN(C)c1ccc(/C=C/c2ccc3ccccc3[n+]2C)cc1	–	–	–	34	–	–
FC(F)(F)c1ccc(-c2noc(CN3CCCN(C4CCCCC4)CC3)n2)cc1	–	–	–	–	–	–
NS(=O)(=O)c1ccc(NC(=O)c2ccc3nccnc3c2)cc1	–	–	93.6	–	–	–
S=c1[nH]nc(-c2ccco2)n1/N=C/c1ccc(Cl)c(Cl)c1	–	–	–	–	–	–
CCCC(=O)Nc1ccc(Cc2ccc(NC(=O)CCC)c(C(=O)O)c2)cc1C(=O)O	–	–	–	–	–	–
N#Cc1c2ccccc2nc2ccccc12	–	–	–	–	–	–
O=C(CNCC1CCCO1)Nc1ccccc1N1CCCCCC1 (stereo not drawn)	82	–	–	·	–	–
Cc1cccc(N(CC(=O)NCCC2=CCCCC2)S(C)(=O)=O)c1C	–	–	–	·	–	–
CCN(CC)CCNC(=O)c1ccc(Sc2ccc(C)cc2)c(NC(C)=O)c1	–	–	–	–	–	–
CCOC(=O)c1ccc(NC(=O)NCc2ccc(OC)cc2)cc1	79.2	–	–	–	–	–
Cc1ccccc1OCCSCc1nc2ccccc2[nH]1	–	–	–	–	–	–
CCc1nc2sccc2c(=O)[nH]1	–	–	–	–	–	–
CN1N=C(C(C)(C)C)CC1=O	–	3.4	–	–	–	–
Cc1ccc(CCC(=O)Nc2ccccc2F)s1	–	–	–	–	–	–
CC(C)=NNc1nc2c(c(=O)[nH]c(=O)n2C)n1CCc1ccccc1	–	–	–	–	–	–
COc1ccc(C2NC(=S)NC(O)(C(F)(F)F)C2C(=O)c2cccs2)cc1 (stereo not drawn)	–	–	–	–	–	–
CC(C)Cc1csc(NC(=O)c2ccc(Br)cc2)c1C(=O)O	–	3.2	–	–	–	–
O=C(Nc1ccc2oc(-c3cccnc3)nc2c1)c1ccc2c(c1)OCCO2	80.8	–	–	–	–	–
N#Cc1ccc(C(c2nnnn2Cc2ccccc2)N2CCCC2)cc1 (stereo not drawn)	70	–	–	·	–	–
COc1cc(/C=C(/C#N)c2nc(-c3cc4ccccc4oc3=O)cs2)cc([N+](=O)[O-])c1O	96.6	–	61.6	–	113.8	–
CC(=C/c1ccco1)/C=N/NC(=O)CSc1nnc(SCc2ccc(C)cc2)s1	–	–	–	–	–	–
CC1CC(C)CN(C(=O)Cn2cc(C=O)c3ccccc32)C1 (stereo not drawn)	83	–	–	–	–	–
COc1cc2c(cc1NC(=S)NC(=O)/C=C/c1ccc(OC)c(OC)c1)oc1ccccc12	81[fluorescence artefact?]	–	–	–	–	–
COc1ccc(NC(=O)Cn2c(=O)n(CC3CCCO3)c(=O)c3ccccc32)c(OC)c1 (stereo not drawn)	–	–	–	–	–	–
O=C1CCCC2=C1C(c1ccc(Br)cc1)c1c([nH]c(=S)[nH]c1=O)N2 (stereo not drawn)	–	–	59	·	–	–
SMILES	14-3-3 Bad inh	PERK inh	eIF4E 4G PPI	Calb biofilm kill	Hck Nef HTS	p97 inhibitor
Cc1ccc(C(=O)N/C(=C\c2ccc3c(c2)OCO3)C(=O)Nc2ccc(C(=O)O)cc2)cc1	–	–	–	–	–	–
O=C1C2C3C=CC(C3)C2C(=O)N1CCCCN1C(=O)C2C3C=CC(C3)C2C1=O (stereo not drawn)	72.8	–	46.1	·	–	–
N#C/C(=C\c1ccncc1)c1nc2ccccc2[nH]1	–	–	–	–	–	–
CCN(C)c1ccc(/C=N\n2nnnc2N)cc1	–	–	–	·	54.2	–
O=C(NCC(=O)N1CC(O)CC1C(=O)N1CC(O)CC1C(=O)OCc1ccccc1)OCc1ccccc1 (stereo not drawn)	–	–	–	–	–	–
N#C/C(=C\Nc1ccc2cn[nH]c2c1)c1nc(-c2ccccc2)cs1	86	–	–	–	–	–
CC(C)c1ccccc1NC(=O)COC(=O)Cc1ccsc1	–	–	–	–	–	–
Cc1c(N)cc(N)cc1C(=O)O	84.0	–	–	–	–	–
CCCC(c1nnnn1Cc1ccccc1)N1CCN(c2ccccc2OC)CC1 (stereo not drawn)	84	–	–	·	–	–
COC(=O)Cn1c(=NC(=O)c2sc3ccccc3c2Cl)sc2cc(S(N)(=O)=O)ccc21	86.1[fluorescence artefact?]	–	–	–	–	–
CS(=O)(=O)Nc1ccccc1C(=O)Nc1cccc(Cl)c1	76.9	–	–	·	–	–
O=C(NC(=S)Nc1cccc(S(=O)(=O)NC2=NCCC2)c1)c1cc(-c2ccco2)nc2ccccc12	–	–	–	–	–	–
CCc1ccc(NC(=S)N(CCN2CCOCC2)Cc2ccccc2F)cc1	–	–	–	–	–	–
CCCCCC(=O)N1CC2(CC(c3cccc(NC(=O)CC)c3)=NO2)C[C@H]1C(N)=O (stereo partly drawn)	–	·	–	–	–	·
COc1cc(-c2nc(-c3ccc(Br)o3)no2)cc(OC)c1OC	–	–	–	·	–	19
O=[N+]([O-])c1ccc(/C=N/NC(=S)Nc2ccc(Cl)cc2Cl)s1	–	–	–	–	–	–
Cc1cc(-c2nnc3n2N=C(c2ccc(-c4ccccc4)cc2)CS3)n[nH]1	–	–	–	·	–	–
CCCCc1cc(=O)oc2c(CN3CCCC3)c(O)c(Cl)cc12	–	–	–	·	152.9	–
Cc1cc(C(=O)OCC(=O)NCc2ccccc2Cl)c(C)o1	72	–	–	–	–	–
O=C(COc1ccc([N+](=O)[O-])cc1)Nc1ccc(C(=O)Nc2ccccc2C(=O)O)cc1	–	–	–	–	–	–
CC(C)c1ccc(CN2CCC(C(=O)NCc3cccnc3)CC2)cc1	74	–	75	·	–	–
CCOc1cc(CN2CCSCC2)ccc1O	73.9	–	–	·	–	–
Cc1ccc(/C=C/c2ccc(=O)n(Cc3ccc(Cl)cc3Cl)n2)cc1	–	3.0	–	·	–	–
COc1ccc(/C=N/n2c(-c3cccs3)n[nH]c2=S)cc1	–	–	33	·	–	–
Cc1c2c(n3c(nc4ccccc43)c1C#N)N(c1ccccc1)CC2	–	–	–	–	–	–
CCn1c(SCC(=O)NCc2ccccc2)nc2c(c1=O)SC(C)C2 (stereo not drawn)	–	–	–	·	–	–
Cc1cccc(C(=O)NC(C)C(c2cccs2)N2CCOCC2)c1 (stereo not drawn)	–	–	97	–	–	–
